Assay outcomes from PubChem BioAssay.
OX1R antag-1: antagonists of human orexin 1 receptor (OX1R) | O43613 | OX1R-expressing cells, FRET antagonist read-out | inhibition, % at 6.6 µM | hit rate 1.8% among 330,000 | AID 485270; in the data active = inhibition mostly above about 38%, no sharp cut-off; inactive = mostly below about 40%
CHO parental Ca: signal in parental CHO cells, OX1R antagonist counter-screen; inhibition, % at 5.6 µM; parental CHO-K1, ATP-induced calcium, Fluo-8 fluorescence; AID 463079; hit rate 0.63% among 330,000;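 active = inhibition above that plate's mean sample inhibition plus 3 SD, cut at about 26% in these data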
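Assay system: untransfected parental CHO cell line. Also added: ATP agonist challenge. Dosing: one dose, 5.6 µM nominal. Measured by: Fluo-8 fluorescence. Read-out: % inhibition. Benchmarks: ATP wells versus no-ATP DMSO wells. Repeats: no replicates.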
TAAR1 agonist: human TAAR1 agonism. CHO RD-HGA16 TAAR1, Fluo-8 calcium fluorescence; vehicle wells 0%, saturating PEA agonist 100%. activation, % at 3 µM. hit rate 0.99% among 360,000;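 active = activation above the mean activation of all test compounds in the run plus 3 SD, cut at about 38% in these data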
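System: CHO-derived RD-HGA16 cells with stable Gα16 and human TAAR1 / Times: 17-24 h plating, Fluo-8 75 min 37 °C, 30 min RT / Technique: calcium-sensitive Fluo-8 signal, excitation 470-495, emission 515-575 nm / Measure: % activation relative to PEA EC100 response / Benchmarks: DMSO and PEA EC100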
GPR7 antagonist: blocks human GPR7 receptor signaling | GPR7-expressing cells, fluorescence antagonist assay | inhibition, % at 4.4 µM | hit rate 1.1% among 290,000 | AID 1861; in the data active = inhibition above about 16%, passing the limit was not always enough;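 also: cells stimulated with the agonist NPW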
Target sequence (P48145 whole entry, looked up): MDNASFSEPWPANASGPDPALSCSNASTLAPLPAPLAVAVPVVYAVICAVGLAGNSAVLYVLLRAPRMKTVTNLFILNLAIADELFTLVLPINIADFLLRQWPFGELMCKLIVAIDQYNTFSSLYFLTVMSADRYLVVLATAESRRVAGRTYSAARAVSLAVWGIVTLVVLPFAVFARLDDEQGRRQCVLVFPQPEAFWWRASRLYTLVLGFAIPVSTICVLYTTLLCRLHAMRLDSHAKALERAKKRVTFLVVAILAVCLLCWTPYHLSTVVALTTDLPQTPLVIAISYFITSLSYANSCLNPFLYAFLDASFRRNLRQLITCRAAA
TAAR1 antag: antagonists of human TAAR1; Q96RJ0; CHO RD-HGA16 TAAR1, Fluo-8 calcium fluorescence, antagonist; inhibition, % at 3 µM; hit rate 1.5% among 360,000; AID 624466;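 active = inhibition above a per-plate cutoff, the mean inhibition of test compounds on that plate plus 3 SD, cut at about 49% in these data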
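Test system: RD-HGA16 CHO cells with stable hTAAR1 and Gα16 / Probe or stimulus: EC80 β-phenethylamine stimulus / Times: seeding 17-24 h prior, 75-min 37 °C, 30-min RT dye loading / Detection: Fluo-8 calcium-sensitive fluorescence / Read-out basis: % inhibition scaled between DMSO and EC80 PEA controls / Repeats: singlicate, one well per test compound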
OX1R antag-2: antagonists of human orexin 1 receptor; O43613; CHO/OX1R cells, Fluo-8 calcium fluorescence, orexin A; inhibition, % at 5 µM; hit rate 0.43% among 330,000; AID 434989;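 active = inhibition above its plate's threshold, mean inhibition of all tested compounds on the plate plus 3 SD, cut at about 37% in these data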
Each line names hits and unclear results; the compound was inactive in the other large screens. Compounds with a hit are over-represented: about 4.6% of the library has one in this group of screens.

CSc1ccc(CN2CCC(C)(Oc3ccccc3)C2)cc1 (centres undefined)	none (no result: OX1R antag-1, CHO parental Ca, GPR7 antagonist, OX1R antag-2)
COc1ccc(CNC(=O)C(=O)NCC2OCCCN2S(=O)(=O)c2cccs2)cc1 (centres undefined)	none
COc1ccc(-c2csc(Nc3ccc(S(=O)(=O)Nc4cc(C)on4)cc3)n2)cc1	OX1R antag-1 40
NC(Cc1ccc(C(F)(F)F)cc1)c1csc(Nc2cc(NCc3ccco3)ncn2)n1 (centres undefined)	TAAR1 agonist 38.2 (no result: OX1R antag-1, CHO parental Ca, GPR7 antagonist, OX1R antag-2)
Cc1cccc(C(=O)NCC(=O)N(C)Cc2nc3ccccc3c(=O)[nH]2)c1	none (no result: GPR7 antagonist)
S=C(NCCCN1CCOCC1)Nc1cccc(-c2nnc3n2CCCCC3)c1	none
CC1=NNC(=O)/C1=C\c1cn(-c2ccccc2)nc1-c1cccs1	CHO parental Ca 63, TAAR1 antag 86, OX1R antag-2 73
COc1ccc(CN2C[C@@H](CO)O[C@@H](n3cnc4c(N5CCN(CCO)CC5)ncnc43)C2)cc1	none (no result: OX1R antag-1, CHO parental Ca, GPR7 antagonist, OX1R antag-2)
Clc1cccc(/C=N/N2CCN(Cc3ccccc3)CC2)c1	none
C/C(=N\NC(=O)c1ccccc1O)C1C(=O)c2ccccc2C1=O	OX1R antag-1 61
Cc1occc1-c1nnc(-c2cc([N+](=O)[O-])cc([N+](=O)[O-])c2)o1	OX1R antag-1 59
Cn1c(=O)c2c(nc(NCc3ccco3)n2C/C=C/c2ccccc2)n(C)c1=O	CHO parental Ca 39, OX1R antag-2 47 (no result: GPR7 antagonist)
CSc1ncccc1C(=O)Nc1ccc(F)c(F)c1F	GPR7 antagonist 15.5
O=C(NN=C1C2CC3CC1CC(Cl)(C3)C2)c1ccccn1	none
CCNC(=S)N/N=C/c1ccc(OCC(=O)Nc2ccc(OC)cc2)c(OC)c1	TAAR1 antag 51.1
Cc1cc(C)c(NC(=O)CSc2cccc[n+]2[O-])c(C)c1	none (no result: GPR7 antagonist)
N=c1c(C(=O)NC2CCCCC2)cc2c(=O)n3ccccc3nc2n1Cc1cccnc1	none
CCCCn1cc(C(=O)c2cc(Br)ccc2O)cc(C#N)c1=O	OX1R antag-2 43.8
Oc1ccc(Nc2nc3ccccc3nc2Nc2ccc(O)cc2)cc1	CHO parental Ca 35.0 (no result: TAAR1 agonist, TAAR1 antag)
O=C(Nc1nnc(C2CC2)s1)C1CCCCN1S(=O)(=O)c1ccccc1 (centres undefined)	none
CCCNC(=O)Nc1nc2ccccc2s1	none
COc1cccc(NC(=O)COc2ccc(Br)c(C)c2)c1	none
CC1C(=O)N(Cc2cn(CCC3OCCCO3)nn2)CCS(=O)(=O)N1Cc1ccc(-c2ccc(F)nc2)cc1 (centres undefined)	none (no result: OX1R antag-1, CHO parental Ca, GPR7 antagonist, OX1R antag-2)
COc1cc(C=C2CCCC(=Cc3ccc(OCC4CO4)c(OC)c3)C2=O)ccc1OCC1CO1 (centres undefined)	TAAR1 antag 61 (no result: OX1R antag-1, CHO parental Ca, GPR7 antagonist, OX1R antag-2)
c1ccc(COCCN2CCN(CCOCc3ccccc3)CC2)cc1	none (no result: TAAR1 agonist, TAAR1 antag)
CN(C)S(=O)(=O)c1cccc(COC(=O)Cc2c(F)cccc2Cl)c1	CHO parental Ca 45
Oc1ccc2ccccc2c1C=NCc1cn2ccsc2n1	OX1R antag-1 65
C#Cc1cccc(Nc2nc(NCCOC)nc3ccsc23)c1	TAAR1 antag 57 (no result: OX1R antag-1, CHO parental Ca, GPR7 antagonist, OX1R antag-2)
Cc1ccn2c(NC(=O)C(C)(C)Oc3ccc(Cl)cc3)c(-c3cccs3)nc2c1	none
COc1cccc(C(=O)Nc2ccc(NC(=O)C3CC=CCC3C(=O)O)cc2)c1 (centres undefined)	none
C=Cc1ccc(Cn2nc(-c3ccccc3)ccc2=O)cc1	CHO parental Ca 49.9
O=C(Nc1ccncc1)Nc1cccc(Cl)c1Cl	none (no result: OX1R antag-1, CHO parental Ca, OX1R antag-2)
COC(=O)c1sccc1-c1ccc(C(=O)Nc2cccc(Cl)c2)o1	OX1R antag-1 74
O=C(NCC(c1ccco1)N1CCOCC1)C1CCCCC1 (centres undefined)	none (no result: GPR7 antagonist)
Cc1ccc(C)c(-c2cc(C(=O)Nc3nccs3)c3ccccc3n2)c1	TAAR1 antag 51.2
S=c1[nH]cc(-c2ccc(Cl)cc2)n1Cc1ccccc1	CHO parental Ca 93
CC(=O)c1cccc(NC(=O)C(C)OC(=O)c2cccc(-n3cnnn3)c2)c1 (centres undefined)	none (no result: GPR7 antagonist)
O=C(CCn1nc(-c2ccccc2)c2ccccc2c1=O)N1CCN(c2ccccc2)CC1	OX1R antag-1 62
CC(C)NC(=S)NC(=O)c1ccc(Cl)cc1Cl	none
